Screening data as filed in PubChem.
Only some compounds are listed: those with a hit (about 1.2% of all), similar ones and a draw of the others.
UBC9 SUMO inh: inhibitors of in vitro SUMOylation cascade, primary screen, biochemical, HTRF, uHTS; 290,000 tested, 0.36% active; inhibition, % at 35 µM; AID 2006, 2009; SUMO-conjugating enzyme UBC9 (Homo sapiens), P63279; HTRF SUMOylation assay, SAE1/SAE2 + UBC9; in the data active = inhibition above about 50%, passing the limit was not always enough
Target sequence (P63279 whole entry, looked up): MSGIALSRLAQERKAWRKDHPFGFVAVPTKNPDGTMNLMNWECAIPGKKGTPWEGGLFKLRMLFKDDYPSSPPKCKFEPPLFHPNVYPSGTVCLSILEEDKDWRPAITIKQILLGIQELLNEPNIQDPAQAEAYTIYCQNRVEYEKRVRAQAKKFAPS
TDP2 absorb: human TDP2 enzyme inhibitors, primary screen, biochemical, epi absorbance, recombinant enzyme; T5PNP hydrolysis, p-nitrophenol absorbance 415 nm; Tyrosyl-DNA phosphodiesterase 2 (Homo sapiens), O95551; AID 720702, 2013; inhibition, % at 12.8 µM; 370,000 tested, 0.34% active;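 active = inhibition above the mean of all tested compounds plus 3 SD, set per campaign, cut at about 25% in these data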;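 also: 0% = DMSO with enzyme and 100% = buffer with substrate but no TDP2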
Target sequence (O95551 whole entry, looked up): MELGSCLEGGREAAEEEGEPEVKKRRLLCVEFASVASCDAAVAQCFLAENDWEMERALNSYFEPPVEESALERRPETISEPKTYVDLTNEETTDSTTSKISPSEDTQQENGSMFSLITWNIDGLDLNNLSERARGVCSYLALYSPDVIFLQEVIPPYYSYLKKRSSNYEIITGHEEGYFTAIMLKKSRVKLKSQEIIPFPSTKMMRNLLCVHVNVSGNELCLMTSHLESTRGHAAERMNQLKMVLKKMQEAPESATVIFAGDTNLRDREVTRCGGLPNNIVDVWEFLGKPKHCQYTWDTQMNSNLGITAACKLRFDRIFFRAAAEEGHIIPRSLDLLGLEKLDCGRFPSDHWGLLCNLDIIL
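System – recombinant human TDP2 · Amount – 120 nM TDP2 per well · Buffer or medium – Mg2+-containing Tris-HCl buffer, pH 7.5 · Reagent – T5PNP substrate, 5 mM · Dosing – 12.8 µM single point, 1% DMSO · Incubation – 2 h at 37 °C · Measured by – epi absorbance · Read-out basis – percent inhibition · Benchmarks – high control without enzyme, low control DMSO plus TDP2 · Repeats – singlicate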
NSD2 inh: NSD2 histone methyltransferase inhibitors, primary screen, biochemical, AlphaScreen, single concentration, set 2 | NSD2 peptide methylation, 120 min | 310,000 tested, 0.54% active | inhibition, % at 12.5 µM | Histone-lysine N-methyltransferase NSD2 (Homo sapiens), O96028 | AID 743445, 2014; in the data active = inhibition above about 50%
CTSL1 counter: Fasciola hepatica cathepsin L1 inhibitors, primary screen, counter-screen for PFM18AAP inhibitor project, biochemical, QFRET, fluorogenic peptide substrate; 300,000 tested, 0.49% active; recombinant F. hepatica cathepsin L1, Z-Leu-Arg-MCA fluorescence; AID 1906, 2009; inhibition, % at 5.96 µM;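 active = inhibition above the mean of all tested compounds plus 3 SD, set per screening campaign, cut at about 17% in these data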;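 also: 0% = plate median of test compound wells and 100% = 1 µM Z-Phe-Ala-diazomethylketone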
AlphaScreen art: AlphaScreen signal interference with preloaded methylated product, dose response, artefact control for NSD2 inhibitor project, biochemical, cherry-picked samples | shares compounds with NSD2 inh | AC35, µM (doses to about 10 µM), for inactives: top-dose activity change, negative = signal loss | AlphaScreen artifact counterscreen, preloaded methylated H4 peptide | 1,500 tested, 9.4% active; call rule not given here
* marks the source's active call; other numbers are inactive results; . = not tested or not shown.

SMILES	UBC9 SUMO inh	TDP2 absorb	NSD2 inh	CTSL1 counter	AlphaScreen art
CCN=C1NC(c2ccc(C(F)(F)F)cc2)C(C(=O)OC)=C(C)N1Cc1ccccc1C(F)(F)F (configuration not stated)	.	-3.8	-0.5	.	.
Cc1ccc(NC(=O)CCn2c(=O)oc3ccccc32)cc1	-3.3	-9.7	55.1*	-1.5	-0.8%
CCN1CCCC1CNc1ncnc2c1[nH]c1ccc(Cl)cc12 (configuration not stated)	21.5	6.4	54.3*	6.5	-1.5%
Oc1cccc2c(NC(=S)Nc3ccc(OC(F)F)cc3)cccc12	91.8	4.3	92.0*	-3.2	-5.6%
COc1cccc(-c2nc(NCc3ccco3)c3ccccc3n2)c1O	-3.9	-13.6	-1.8	-2.8	.
Oc1cccc(/C=N/Nc2cc(N3CCOCC3)nc(N3CCOCC3)n2)c1	7.4	-1.7	23.2	2.7	.
COc1cc(CN2CCN(Cc3ccc(SC)cc3)CC2)cc(OC)c1O	18.5	5.0	-1.2	-1.0	.
CCN(CC)Cc1cc(O)c(CN(CC)CC)cc1O	41.5	10.0	100.4*	.	0.8%
O=c1cc(C=NNc2ccccc2)[nH]c(=O)[nH]1	.	3.7	52.3*	.	-4.9%
c1ccc(-c2cc(-c3ccccc3)n3ncnc3n2)cc1	3.8	7.5	50.1*	-5.1	-0.7%
O=C(CSc1nc2ccccc2o1)N/N=C/c1ccc(O)c(O)c1	-12.8	-20.4	116.2*	-1.2	2.2µM*
CC(/C=C1\SC(=S)N(NS(=O)(=O)c2ccc(C)cc2)C1=O)=C\c1ccccc1	58.9*	5.2	73.4*	0.3	-11.1%
COc1cc2sc(C)nc2c2ccccc12	5.1	23.3	64.0*	0.8	-0.6%
Cc1ccc(C)c(N2C(=N)S/C(=C\c3ccc(-c4ccccc4C(=O)O)o3)C2=O)c1	14.8	-8.0	53.8*	4.2	-2.8%
COc1ccc(Cc2ccccc2C(=O)O)cc1	.	5.3	50.5*	.	0.7%
COc1ccccc1NC(=O)c1sc2nc(C)cc(C)c2c1N	.	-9.0	0.6	1.5	.
CSc1nc(SCCO)c2sc3nc(-c4ccco4)c4c(c3c2n1)CC(C)(C)OC4	39.1	12.5	.	.	.
CC(NC(=O)COC(=O)COc1cccc2c1OC(C)(C)C2)c1ccccc1 (configuration not stated)	8.9	9.8	-1.7	1.5	.
CC1=CCC2C(=O)N(c3ccc4ccccc4n3)C(=O)C2C1 (configuration not stated)	19.7	9.1	0.2	-0.6	.
CC(C)(C)c1cc[n+](C2=C([O-])c3ccccc3C(=O)/C2=N\S(=O)(=O)c2ccccc2)cc1	49.5	9.1	62.9*	11.1	-2.8%
COc1cccc(-c2nn3c(-c4ccco4)nnc3s2)c1	28.6	-18.2	90.1*	8.7	-5.3%
O=Cc1ccc(OC(=O)C2CC(=O)N(c3ccc(F)cc3)C2)cc1 (configuration not stated)	13.1	-2.2	124.5*	-7.4	6.7%
CC(=O)OC[C@H]1O[C@@H](Oc2cc3ccc(=O)oc3cc2OC(C)=O)[C@H](OC(C)=O)[C@@H](OC(C)=O)[C@@H]1OC(C)=O	.	-0.5	.	.	.
O=C(CSc1cn[nH]n1)Nc1ccccc1C(=O)O	9.6	-5.4	39.7	-0.9	.
CCOc1cc(N2CCOCC2)c(OCC)cc1NC(=O)COC(=O)COc1cc(C)cc(C)c1	.	-1.8	-3.8	-2.8	.
SMILES	UBC9 SUMO inh	TDP2 absorb	NSD2 inh	CTSL1 counter	AlphaScreen art
N#Cc1ccc(-c2ccco2)nc1SCc1ccccc1	28.3	-1.7	55.0*	-3.6	-0.6%
CCOC(=O)C1CCC(=O)N1Cc1c[nH]c2ccccc12 (configuration not stated)	.	-5.4	-2.2	.	.
COc1ccc(N(CC(=O)NCCSc2ccccn2)S(C)(=O)=O)cc1	4.6	11.6	126.6*	-1.0	-3.0%
CCn1cnc2c1c(=O)n(CC(=O)O)c(=O)n2Cc1ccccc1	5.4	2.2	113.0*	1.8	-0.6%
Cc1ccccc1NC(=S)Nc1cccc2cnccc12	97.2*	16.6	103.9*	1.8	6.1%
NC(=O)c1oc2ccc(Cl)cc2c1N	-6.3	-6.2	94.7*	1.4	-1.9%
CC(C)n1nc(C(=O)OCC(=O)NCCc2ccc(S(N)(=O)=O)cc2)c2ccccc2c1=O	.	7.0	-1.4	.	.
COC(=O)C1=C(C)N(Cc2ccc(C(F)(F)F)cc2)C(=NCc2ccc(C(F)(F)F)cc2)NC1c1cccc(F)c1 (configuration not stated)	.	-7.8	-0.3	.	.
COc1cc(/C=C/C(=O)OCC(=O)NC(=O)NC(C)(C)C)ccc1O	-16.9	3.3	0.3	-3.6	.
Cc1ccccc1N/C(=N/S(=O)(=O)c1ccccc1)c1ccc(F)cc1	10.1	-18.7	-0.8	-2.2	.
Cc1csc(N/N=C/c2ccc([N+](=O)[O-])cc2)n1	4.9	-5.0	4.7	-2.1	.
CN1OC[C@@H]2CN3C(=Nc4cc(C(F)(F)F)cc(C(F)(F)F)c4)Sc4ccccc4[C@@H]3C[C@@H]21	.	-4.0	.	.	.
CN(C)CCC(=O)N1C/C(=C/c2ccccc2)C(=O)/C(=C\c2ccccc2)C1	.	8.3	50.4*	.	-7.0%
CCCCN(CC)CCNC(=O)c1cc2c(-c3ccccc3F)nn(C)c2s1	29.2	-6.5	85.6*	5.4	-4.0%
Cc1ccccc1Nc1nc(N)nc(CSc2nnc3sc4ccccc4n23)n1	6.0	11.4	66.2*	-1.0	3.9%
Nc1nc(Nc2ccccc2F)nc(NCCO)c1[N+](=O)[O-]	9.9	7.4	60.3*	2.8	1.1%
CCN(CC)CCCN=Cc1c(-c2ccccc2)[nH]n(-c2nc3ccccc3s2)c1=O	33.9	1.6	75.1*	-8.8	-4.9%
COc1ccc2nc(C)cc(SCC(=O)N/N=C/c3ccc(O)c(O)c3)c2c1	-2.3	5.3	66.5*	3.3	-13.2%
COc1ccc(OC)c(C2CC(=O)N3CN(c4ccccc4)CSC3=C2C#N)c1 (configuration not stated)	10.2	-2.2	.	3.5	.
O=C(OCC#CCSc1nnc(-c2cc3ccccc3cc2O)o1)c1ccc(F)cc1	.	-7.3	.	.	.
COc1cc(NC(=O)c2ccccc2)c(OC)cc1NC(=O)CSc1[nH]c(=O)cc(C)c1C#N	40.0	1.0	129.9*	4.3	-6.0%
O=C(CSc1nnc(C2COc3ccccc3O2)o1)N1CCCC1 (configuration not stated)	9.1	-6.2	.	-5.4	.
O=C(Nc1ccc(O)cc1)C1CC=CCC1 (configuration not stated)	9.0	-2.4	126.3*	1.4	-4.9%
CCCn1c(C)nc2c(c1=O)c1nc3ccccc3nc1n2-c1ccccc1	.	-5.4	53.5*	.	0.8%
CC1(C)CC(=O)C2=C(C1)OC1=C(C(=O)CC(C)(C)C1)C2c1cccc([N+](=O)[O-])c1	.	1.3	4.3	.	.
O=C1CSC(=S)N1c1ccc(F)cc1	20.7	.	.	-2.6	.
O=C(COC(=O)c1cccs1)Nc1cccc(S(=O)(=O)NC2=NCCCCC2)c1	1.3	-14.5	1.0	-3.8	.
CCOC(=O)Cn1ncc(-c2ccccc2)c1N	18.6	-0.7	127.9*	-2.7	-1.5%
